These results are taken from ChEMBL document CHEMBL2375279, “Synthesis and biological evaluation of helioxanthin analogues” (Bioorg Med Chem, 2013).

The structures appear in SMILES notation.

Test system in the first series: not listed separately
The series can be described thus: Cytotoxicity against human HepA2 cells after 2 days by MTT assay. The format is cell-based.
Conditions: not given
In outline: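 HepA2 cells were seeded in DMEM with 10% FCS, attached for 24 h, washed with PBS pH 7.0, and then exposed to various compound concentrations in serum-free DMEM for 48 h. Viable cell number in each well was then determined by MTT assay.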
Regarding `CC(=O)OCc1cc2ccc3c(c2c(-c2ccc(O)c(O)c2)c1COC(C)=O)OCO3`, the CC50 at 48 h is > 12.5 µM.

Turning to `COc1cc(-c2c(COC(C)=O)c(COC(C)=O)cc3ccc4c(c23)OCO4)ccc1O`, the CC50 at 48 h is > 12.5 µM.

For the compound `N#CCCCCCCCCOc1ccc(-c2c3c(cc4ccc5c(c24)OCO5)C(=O)OC3)cc1O`, the CC50 at 48 h is > 12.5 µM.

Consider `CCCCCC(=O)OCc1cc2ccc3c(c2c(-c2ccc(OC)c(O)c2)c1COC(=O)CCCCC)OCO3`, for which the CC50 at 48 h is > 12.5 µM.

`CCCCCOC(=O)CN1Cc2c(cc3ccc4c(c3c2-c2ccc3c(c2)OCO3)OCO4)C1=O` displayed a CC50 at 48 h of 3.05 µM.

On to `O=C1OCc2cc3ccc4c(c3c(-c3ccc(O)c(O)c3)c21)OCO4`, for which the CC50 at 48 h is > 12.5 µM.

Consider `CCCCCC(=O)OCc1cc2ccc3c(c2c(-c2ccc(OC)c(OC(=O)CCCCC)c2)c1COC(=O)CCCCC)OCO3`, for which the CC50 at 48 h was > 12.5 µM.

For `N#CCCN1Cc2c(cc3ccc4c(c3c2-c2ccc3c(c2)OCO3)OCO4)C1=O`, the CC50 at 48 h is > 12.5 µM.

Turning to `CCCCCCCCOC(=O)CN1Cc2c(cc3ccc4c(c3c2-c2ccc3c(c2)OCO3)OCO4)C1=O`, the 50% cytotoxic concentration (CC50) at 48 h is > 12.5 µM.

Consider `CC(=O)OCc1cc2ccc3c(c2c(-c2ccc(OC(C)=O)c(OC(C)=O)c2)c1COC(C)=O)OCO3`, for which the CC50 at 48 h was > 12.5 µM.

As to `COc1ccc(-c2c(CO)c(CO)cc3ccc4c(c23)OCO4)cc1OC`, the cytotoxic concentration (CC50) at 48 h is > 12.5 µM.

In the case of `COc1ccc(-c2c(CO)c(COC(C)=O)cc3ccc4c(c23)OCO4)cc1O`, the cytotoxic concentration (CC50) at 48 h is > 12.5 µM.

As to `COc1cc(-c2c(COC(C)=O)c(COC(C)=O)cc3ccc4c(c23)OCO4)ccc1OC(C)=O`, the CC50 at 48 h is > 12.5 µM.

On to `N#Cc1cc2ccc3c(c2c(-c2ccc4c(c2)OCO4)c1C#N)OCO3`, for which the CC50 at 48 h was > 12.5 µM.

On to `COc1ccc(-c2c(COC(C)=O)c(COC(C)=O)cc3ccc4c(c23)OCO4)cc1OC(C)=O`, for which the half-maximal cytotoxic concentration (CC50) at 48 h is > 12.5 µM.

As for `CCCCCC(=O)OCc1cc2ccc3c(c2c(-c2ccc(OC)c(OC)c2)c1CO)OCO3`, the CC50 at 48 h was > 12.5 µM.

Consider `CC(=O)OCc1cc2ccc3c(c2c(-c2ccc4c(c2)OCO4)c1CO)OCO3`, for which the CC50 at 48 h is > 12.5 µM.

As for `CCCCCC(=O)OCc1cc2ccc3c(c2c(-c2ccc(O)c(O)c2)c1COC(=O)CCCCC)OCO3`, the cytotoxic concentration (CC50) at 48 h was > 12.5 µM.

As to `O=C1OCc2c1cc1ccc3c(c1c2-c1ccc2c(c1)OC(F)(F)O2)OCO3`, the cytotoxic concentration (CC50) at 48 h is > 12.5 µM.

The subject of the next series is Hepatitis B virus. The series can be described thus: Antiviral activity against Hepatitis B virus infected in human HepA2 cells assessed as inhibition of viral surface antigen production after 2 days by enzyme immunoassay. The format is functional, organism-based. Conditions: HepA2, 48 h. In short, it runs like this: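 HepA2 cells (HepG2 transfected with two tandem HBV genome repeats, secreting HBsAg) were seeded at 3 × 10^4 per well (96-well) or 1 × 10^5 per well (24-well) in DMEM with 10% FCS for 24 h. They were washed twice with PBS pH 7.0 and treated with graded concentrations in serum-free DMEM for 48 h. Medium HBsAg was measured by enzyme immunoassay. EC50 is the concentration giving 50% of untreated HBsAg. Mean ± S.D., n = 3.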
Consider `CC(=O)OCc1cc2ccc3c(c2c(-c2ccc(O)c(O)c2)c1COC(C)=O)OCO3`, for which the EC50 is > 12.5 µM.

As for `COc1cc(-c2c(COC(C)=O)c(COC(C)=O)cc3ccc4c(c23)OCO4)ccc1O`, the EC50 is > 12.5 µM.

On to `N#CCCCCCCCCOc1ccc(-c2c3c(cc4ccc5c(c24)OCO5)C(=O)OC3)cc1O`, for which the EC50 is > 12.5 µM.

On to `COc1ccc(-c2c3c(cc4ccc5c(c24)OCO5)C(=O)OC3)cc1OC`, for which the concentration giving a half-maximal response (EC50) was > 6 µM.

With `CCCCCC(=O)OCc1cc2ccc3c(c2c(-c2ccc(OC)c(O)c2)c1COC(=O)CCCCC)OCO3`, the EC50 was found to be 3.33 µM.

For the compound `CCCCCOC(=O)CN1Cc2c(cc3ccc4c(c3c2-c2ccc3c(c2)OCO3)OCO4)C1=O`, the EC50 was > 12.5 µM.

As to `O=C1OCc2cc3ccc4c(c3c(-c3ccc(O)c(O)c3)c21)OCO4`, the EC50 was 3.4 µM.

On to `CCCCCC(=O)OCc1cc2ccc3c(c2c(-c2ccc(OC)c(OC(=O)CCCCC)c2)c1COC(=O)CCCCC)OCO3`, for which the EC50 was > 12.5 µM.

Consider `N#CCCN1Cc2c(cc3ccc4c(c3c2-c2ccc3c(c2)OCO3)OCO4)C1=O`, for which the concentration for a half-maximal effect (EC50) is > 6 µM.

`CCCCCCCCOC(=O)CN1Cc2c(cc3ccc4c(c3c2-c2ccc3c(c2)OCO3)OCO4)C1=O`: the concentration for a half-maximal effect (EC50) is > 6 µM.

In the case of `CC(=O)OCc1cc2ccc3c(c2c(-c2ccc(OC(C)=O)c(OC(C)=O)c2)c1COC(C)=O)OCO3`, the 50% effective concentration (EC50) was > 12.5 µM.

Consider `COc1ccc(-c2c(CO)c(CO)cc3ccc4c(c23)OCO4)cc1OC`, for which the EC50 was > 12.5 µM.

For `COc1ccc(-c2c(CO)c(COC(C)=O)cc3ccc4c(c23)OCO4)cc1O`, the 50% effective concentration (EC50) turned out to be 0.49 µM.

In the case of `COc1cc(-c2c(COC(C)=O)c(COC(C)=O)cc3ccc4c(c23)OCO4)ccc1OC(C)=O`, the 50% effective concentration (EC50) is 2.77 µM.

Turning to `N#Cc1cc2ccc3c(c2c(-c2ccc4c(c2)OCO4)c1C#N)OCO3`, the EC50 was > 6 µM.

For `COc1ccc(-c2c(COC(C)=O)c(COC(C)=O)cc3ccc4c(c23)OCO4)cc1OC(C)=O`, the concentration giving a half-maximal response (EC50) was determined as 0.65 µM.

As for `CCCCCC(=O)OCc1cc2ccc3c(c2c(-c2ccc(OC)c(OC)c2)c1CO)OCO3`, the half-maximal effective concentration (EC50) is > 12.5 µM.

For the compound `CCCCCC(=O)OCc1cc2ccc3c(c2c(-c2ccc(O)c(O)c2)c1COC(=O)CCCCC)OCO3`, the EC50 was > 12.5 µM.

In the case of `O=C1OCc2c1cc1ccc3c(c1c2-c1ccc2c(c1)OC(F)(F)O2)OCO3`, the half-maximal effective concentration (EC50) is 0.38 µM.

Another series concerns Hepatitis B virus. The series is described as follows: Antiviral activity against Hepatitis B virus infected in human HepA2 cells assessed as inhibition of viral core promoter activity at 3 uM after 24 hrs by luciferase reporter gene assay. To be noted: HepA2, 24 h.
`O=C1OCc2c1cc1ccc3c(c1c2-c1ccc2c(c1)OCO2)OCO3` [HELIOXANTHIN]: the inhibition at 3 µM was 30%.
